According to ChEMBL document CHEMBL3580590, “A Developability-Focused Optimization Approach Allows Identification of in Vivo Fast-Acting Antimalarials: N-[3-[(Benzimidazol-2-yl)amino]propyl]amides” (J Med Chem, 2015):
In brackets after ≈: the same amount, converted by molar mass. Activity calls are given as the source filed them. The calls are words filed in the database; no cut-off is given here.

Key:
Plasmodium falciparum [1] = assay: Antimalarial activity against Plasmodium falciparum 3D7A infected in red blood cells assessed as inhibition of parasite growth after 24 hrs by [3H]hypoxanthine incorporation assay; type: functional, organism-based
How it was run: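 P. falciparum 3D7 parasitized RBC (0.5% parasitemia, 2% hematocrit) in RPMI-1640 with 5% albumax and 5 μM hypoxanthine. 3H-hypoxanthine was then added for a further 24 h. Cells were harvested onto glass-fiber filters and incorporation was read by scintillation; IC50 was derived.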

[2] = Cytotoxicity against human HepG2 cells by ATP bioluminescene method; type: cell-based; conditions: read-out: TC50 (the source's name)
[3] = Kinetic solubility of the compound in DMSO/phosphate buffered saline at pH 7.4 by chemiluminescent nitrogen detection method; type: physicochemical; conditions: read-out: Kinetic_solubility
How it was run: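 Kinetic solubility from DMSO stock solution in phosphate-buffered saline, pH 7.4, quantified by chemiluminescent nitrogen detection.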

Plasmodium falciparum [4] = conditions: 3D70087/N9, 100 mg/kg
Plasmodium falciparum [5] = assay: Antimalarial activity against chloroquine and pyrimethamine-resistant Plasmodium falciparum V1/S assessed as inhibition of parasite growth; type: functional, organism-based
How it was run: (§1)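 Growth inhibition by [3H]-hypoxanthine incorporation, which tracks parasite growth. Parasitised RBC culture (0.5% parasitemia, 2% haematocrit) in RPMI-1640 with 5% Albumax and 5 μM hypoxanthine, exposed to serial drug dilutions. Cells harvested onto glass-fibre filters, radioactivity counted, IC50 derived.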

[6] = Clearance in CD1 mouse at 1 mg/kg, iv by LC-MS/MS analysis; type: ADME, organism-based; conditions: in vivo
How it was run: (§2)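 Mice were dosed IV at 1 mg/kg (0.1 mg/mL in 20% encapsine, 5% DMSO in saline) or PO at 10 mg/kg (1 mg/mL suspension in 1% methylcellulose), 10 mL/kg each. After IV dosing, blood was sampled from 5 min to 24 h. Blood was mixed 1:1 with 0.1% saponine and frozen at −80 °C. Samples were acetonitrile-extracted and analyzed by positive-ESI LC-MS/MS.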

[7] = Oral bioavailability in CD1 mouse at 10 mg/kg administered via gavage by LC-MS/MS analysis; type: ADME, organism-based; conditions: in vivo; how it was run: as §2
Plasmodium falciparum [8] = assay: Antimalarial activity against erythrocytic stage of Plasmodium falciparum 3D70087/N9 infected in NSG mouse engrafted with human erythrocytes assessed as parasite killing at 100 mg/kg, po qd for 4 days starting from day 3 to day 6 after parasite infection measured 48 hrs after initiation of drug treatment by Giemsa-staining based microscopy; type: functional, organism-based
Plasmodium falciparum [9] = assay: Antimalarial activity against chloroquine and pyrimethamine-resistant Plasmodium falciparum W2 assessed as inhibition of parasite growth; type: functional, organism-based; how it was run: as §1
[10] = Solubility of the compound in fasted state simulated intestinal fluid; type: ADME
[11] = Selectivity index, ratio of TC50 for human HepG2 cells to IC50 for Plasmodium falciparum 3D7A; type: toxicity, cell-based; conditions: read-out: Selectivity Index
[12] = molecular target: Voltage-gated inwardly rectifying potassium channel KCNH2 (Homo sapiens, UniProt Q12809); assay: Inhibition of human ERG by IonWorks electrophysiology
Sequence of Voltage-gated inwardly rectifying potassium channel KCNH2 (Q12809 whole entry): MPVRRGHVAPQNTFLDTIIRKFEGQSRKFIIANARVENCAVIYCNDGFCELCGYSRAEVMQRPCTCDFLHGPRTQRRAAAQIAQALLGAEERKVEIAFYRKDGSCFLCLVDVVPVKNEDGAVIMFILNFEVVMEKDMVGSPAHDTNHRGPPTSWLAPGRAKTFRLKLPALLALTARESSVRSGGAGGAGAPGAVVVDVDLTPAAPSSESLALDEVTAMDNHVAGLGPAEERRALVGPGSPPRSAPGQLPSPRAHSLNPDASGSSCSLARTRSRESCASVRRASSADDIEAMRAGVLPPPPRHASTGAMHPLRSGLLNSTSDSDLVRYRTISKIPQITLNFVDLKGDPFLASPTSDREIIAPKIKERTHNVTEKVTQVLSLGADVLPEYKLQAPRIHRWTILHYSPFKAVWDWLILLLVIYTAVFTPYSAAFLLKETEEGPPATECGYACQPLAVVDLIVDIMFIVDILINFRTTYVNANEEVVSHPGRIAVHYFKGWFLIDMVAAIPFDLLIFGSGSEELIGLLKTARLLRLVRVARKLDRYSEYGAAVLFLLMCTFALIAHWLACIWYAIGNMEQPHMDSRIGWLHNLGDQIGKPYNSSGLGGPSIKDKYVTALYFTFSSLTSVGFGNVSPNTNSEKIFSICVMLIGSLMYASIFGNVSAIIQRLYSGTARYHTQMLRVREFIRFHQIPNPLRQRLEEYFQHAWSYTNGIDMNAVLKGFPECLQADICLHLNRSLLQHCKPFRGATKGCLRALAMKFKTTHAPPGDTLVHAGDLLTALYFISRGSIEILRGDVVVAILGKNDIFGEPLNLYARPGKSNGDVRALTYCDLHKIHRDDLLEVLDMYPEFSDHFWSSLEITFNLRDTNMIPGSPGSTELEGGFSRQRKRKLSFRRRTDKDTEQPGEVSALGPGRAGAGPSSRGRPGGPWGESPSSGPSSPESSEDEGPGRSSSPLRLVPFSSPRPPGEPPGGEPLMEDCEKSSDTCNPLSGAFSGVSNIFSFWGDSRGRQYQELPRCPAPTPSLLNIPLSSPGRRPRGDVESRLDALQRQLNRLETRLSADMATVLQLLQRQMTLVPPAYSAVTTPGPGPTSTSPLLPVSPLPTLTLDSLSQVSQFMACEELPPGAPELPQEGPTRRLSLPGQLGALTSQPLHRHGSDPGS

Compound | IC50 (Plasmodium falciparum [1]) [nM] | further results
O=C(NCCCNc1nc2cccnc2[nH]1)c1cc(Cl)cc(Cl)c1 | 2540 | –
O=C(NCCCNc1nc2ccccc2[nH]1)c1cccc(Cl)c1 | 300 | –
Cc1cccc(C(=O)NCCCNc2nc3ccccc3[nH]2)c1 | 970 | –
O=C(NCCCNc1nc2ccccc2[nH]1)C1CCOCC1 | 2640 | –
COC(=O)c1ccc2[nH]c(NCCCNC(=O)c3cc(Cl)cc(Cl)c3)nc2c1 | 150 | CC50 [2]: 25700 nM; solubility kinetic [3]: 29 µM (≈ 12.2 µg/mL)
O=C(NCCCNc1nc2ccccc2[nH]1)c1cc(Cl)cc(Cl)c1 | 94 | inhibition (Plasmodium falciparum [4]): Active; IC50 (Plasmodium falciparum [5]): 1030 nM; clearance [6]: 39.7 mL/min/kg; CC50 [2]: 36300 nM; bioavailability [7]: 81%; solubility kinetic [3]: 239 µM (≈ 86.8 µg/mL); Activity (Plasmodium falciparum [8]): Active; IC50 (Plasmodium falciparum [9]): 410 nM; solubility [10]: > 100 µg/mL
CN(C)C(=O)c1cccc(C(=O)NCCCNc2nc3ccccc3[nH]2)c1 | > 5000 | –
O=C(NC1(c2nc3ccccc3[nH]2)CC1)c1cc(Cl)cc(Cl)c1 | > 5000 | –
O=C(NCCCNc1nc2ccccc2[nH]1)c1ccc(Cl)cc1 | 1080 | –
O=C(NCCCNc1nc2ccccc2[nH]1)c1cccc(OC(F)(F)F)c1 | 370 | –
O=C(NCCCNc1nc2ccncc2[nH]1)c1cc(Cl)cc(Cl)c1 | 1060 | –
Cc1ccc(C(=O)NCCCNc2nc3ccccc3[nH]2)o1 | 2260 | –
COc1c(Cl)cc(C(=O)NCCCNc2nc3ccccc3[nH]2)cc1Cl | 100 | –
CN(C)Cc1ccc(C(=O)NCCCNc2nc3ccccc3[nH]2)cc1 | 2260 | –
O=C(NCCCNc1nc2ccccc2[nH]1)c1cc(Cl)c(O)c(Cl)c1 | > 5000 | –
O=C(O)c1cccc(C(=O)NCCCNc2nc3ccccc3[nH]2)c1 | > 5000 | –
CS(=O)(=O)Nc1cccc(C(=O)NCCCNc2nc3ccccc3[nH]2)c1 | > 5000 | –
O=C(NCC1(CNc2nc3ccccc3[nH]2)CC1)c1cc(Cl)cc(Cl)c1 | 1030 | –
O=C(NCCCNc1nc2ccccc2[nH]1)C1CCNCC1 | > 5000 | –
N#Cc1ccc2[nH]c(NCCCNC(=O)c3cc(Cl)cc(Cl)c3)nc2c1 | 1470 | –
N#Cc1ccc(C(=O)NCCCNc2nc3ccccc3[nH]2)cc1F | 1370 | –
O=C(NCCCCc1nc2ccccc2[nH]1)c1cc(Cl)cc(Cl)c1 | > 5000 | –
O=C(CCNC(=O)c1cc(Cl)cc(Cl)c1)Nc1nc2ccccc2[nH]1 | 4180 | –
COc1cccc(C(=O)NCCCNc2nc3ccccc3[nH]2)c1 | 930 | –

Compound | IC50 (Plasmodium falciparum [1]) [nM] | further results
O=C(NCCCNc1nc2ccccc2[nH]1)c1cccc(O)c1 | > 5000 | –
O=C(NCCCNc1nc2ccccc2[nH]1)c1ccc(CN2CCCC2)cc1 | 2300 | CC50 [2]: > 100000 nM; solubility kinetic [3]: 322 µM (≈ 122 µg/mL)
COC(=O)c1cccc(C(=O)NCCCNc2nc3ccccc3[nH]2)c1 | 630 | –
O=C(NCCCNc1nc2ccccc2[nH]1)c1cccc(CO)c1 | > 5000 | –
O=C(NCCCNc1nc2ccccc2[nH]1)C1CCCCC1 | 1800 | –
O=C(NCCNc1nc2ccccc2[nH]1)c1cc(Cl)cc(Cl)c1 | 1830 | –
Cn1c(NCCCNC(=O)c2cc(Cl)cc(Cl)c2)nc2ccccc21 | > 5000 | –
O=C(NCCCNc1nc2cc(F)ccc2[nH]1)c1cc(Cl)cc(Cl)c1 | 120 | –
Cn1cccc1C(=O)NCCCNc1nc2ccccc2[nH]1 | > 5000 | –
O=C(NCCCNc1nc2ccccc2[nH]1)c1cc(Cl)ccc1Cl | 1210 | –
O=C(Nc1cccc(-c2nc3ccccc3[nH]2)c1)c1cc(Cl)cc(Cl)c1 | 1520 | selectivity ratio [11]: 17.3; IC50 [12]: > 14800 nM; CC50 [2]: 26300 nM; solubility kinetic [3]: 64 µM (≈ 24.5 µg/mL)
O=C(NCCCNc1nc2ccccc2[nH]1)c1cc(F)cc(F)c1 | 320 | –
O=C(NCCCNc1nc2ccccc2[nH]1)c1cccc(CN2CCCC2)c1 | > 5000 | –
CC(CNC(=O)c1cc(Cl)cc(Cl)c1)CNc1nc2ccccc2[nH]1 (stereo unspecified) | 520 | –
CC(C)(C)OC(=O)N1CCC(C(=O)NCCCNc2nc3ccccc3[nH]2)CC1 | 900 | selectivity ratio [11]: > 111; IC50 [12]: > 50100 nM; CC50 [2]: > 100000 nM; solubility kinetic [3]: 393 µM (≈ 158 µg/mL)
CCc1nc(N)nc(N)c1-c1ccc(Cl)cc1 [PYRIMETHAMINE] | 68 | IC50 (Plasmodium falciparum [5]): > 20000 nM; IC50 (Plasmodium falciparum [9]): > 20000 nM
O=C(NCCCNc1nc2ccccc2[nH]1)c1cccnc1 | > 5000 | –
O=C(NCC(O)CNc1nc2ccccc2[nH]1)c1cc(Cl)cc(Cl)c1 (stereo unspecified) | 1380 | –
O=C(NCCCNc1nc2ccccc2[nH]1)c1ccc2c(c1)CCO2 | 3260 | –
N#Cc1cccc(C(=O)NCCCNc2nc3ccccc3[nH]2)c1 | 380 | –
COc1cc(OC)cc(C(=O)NCCCNc2nc3ccccc3[nH]2)c1 | 330 | –
O=C(c1cc(Cl)cc(Cl)c1)N1CCN(c2nc3ccccc3[nH]2)CC1 | 2520 | –
O=C(NCCCNc1nc2ccccc2[nH]1)c1ccccc1 | 3170 | –
O=C(NCCCNc1nc2ccccc2[nH]1)C1CCC(CO)CC1 (stereo unspecified) | > 5000 | –

Compound | IC50 (Plasmodium falciparum [1]) [nM] | further results
O=C(NC1CCN(c2nc3ccccc3[nH]2)C1)c1cc(Cl)cc(Cl)c1 (stereo unspecified) | > 5000 | –
O=C(Cc1cccc(Cl)c1)NCCCNc1nc2ccccc2[nH]1 | 660 | –
O=C(NCCCNc1nc2ccccc2[nH]1)c1cccc(Cl)c1Cl | 3420 | –
O=C(NCCCNc1nc2ccccc2[nH]1)c1c(Cl)cccc1Cl | > 5000 | –
O=C(NCCCNc1nc2ccccc2[nH]1)C1CCC(O)CC1 (stereo unspecified) | > 5000 | –
CC(CCNC(=O)c1cc(Cl)cc(Cl)c1)Nc1nc2ccccc2[nH]1 (stereo unspecified) | 1580 | –
O=C(NCCCCNc1nc2ccccc2[nH]1)c1cc(Cl)cc(Cl)c1 | 400 | –
O=C(NCCCNc1nc2ccccc2[nH]1)c1ccc2c(c1)OCCO2 | 1650 | –
CN(CCCNC(=O)c1cc(Cl)cc(Cl)c1)c1nc2ccccc2[nH]1 | 1800 | –
O=C(NCCCNc1nc2ccccc2[nH]1)c1ccccn1 | > 5000 | –
O=C(NCCCNc1nc2ccccc2[nH]1)c1cccc(C(F)(F)F)c1 | 140 | –
O=C(NCCCNc1nc2ccccc2[nH]1)c1cncc(Cl)c1 | 460 | –
Cc1ccc(C(=O)NCCCNc2nc3ccccc3[nH]2)s1 | 1830 | –
O=C(NCCCNc1nc2ccccc2[nH]1)c1ccccc1Cl | 1050 | –
O=C(NCCCNc1nc2ccccc2[nH]1)c1ccc(Cl)cc1Cl | 4030 | –
O=C(NCCCNc1nc2ccccc2[nH]1)c1ccc2c(c1)OCO2 | 3360 | –
CN1CCN(Cc2ccc(C(=O)NCCCNc3nc4ccccc4[nH]3)cc2)CC1 | > 5000 | –
O=C(NCCCNc1nc2ccccc2[nH]1)c1ccncc1 | > 5000 | –
O=C(NCCCNc1nc2c(F)cccc2[nH]1)c1cc(Cl)cc(Cl)c1 | 300 | –
O=C(O)c1ccc2[nH]c(NCCCNC(=O)c3cc(Cl)cc(Cl)c3)nc2c1 | > 5000 | –
O=C(NCCCNc1nc2ccccc2[nH]1)c1ccnc(C(F)(F)F)c1 | 250 | CC50 [2]: > 100000 nM; solubility kinetic [3]: 349 µM (≈ 127 µg/mL)
CN(CCCNc1nc2ccccc2[nH]1)C(=O)c1cc(Cl)cc(Cl)c1 | > 5000 | –
O=C(NCCCNc1nc2ccccc2[nH]1)c1ccc(Cl)c(Cl)c1 | 170 | –
